The target in test [1] is T1, C-type lectin domain family 7 member A (Homo sapiens) (UniProt Q9BXN2).
T1 sequence (whole entry): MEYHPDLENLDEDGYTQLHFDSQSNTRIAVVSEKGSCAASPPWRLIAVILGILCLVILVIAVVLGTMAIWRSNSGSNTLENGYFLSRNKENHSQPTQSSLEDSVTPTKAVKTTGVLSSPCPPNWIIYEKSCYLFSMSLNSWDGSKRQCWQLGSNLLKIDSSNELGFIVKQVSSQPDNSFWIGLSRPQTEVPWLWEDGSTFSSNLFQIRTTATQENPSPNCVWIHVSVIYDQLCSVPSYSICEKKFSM
Nature of the test: Agonist activity at Dectin-1 expressed in human 293T cells assessed as LPS-mediated NF-kappaB activation after 6 hrs by dual luciferase reporter gene assay. It is filed as functional, cell-based. The method in brief: (§1)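 293T cells were plated at 1 × 10⁴ cells/well in DMEM with 10% FBS for 20 h at 37 °C, 5% CO₂. They were then lipofected for 18 h. Dectin-1 wells received Dectin-1A, CARD9 and Bcl10 plasmids; TLR4 wells received TLR4 and MD-2 plasmids. Both received NF-κB-RE firefly and TK-Renilla reporters. Cells were stimulated 6 h with oligosaccharides, SPG, or oligosaccharides plus LPS. Read-out was the firefly/Renilla dual-luciferase ratio.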

The target of test [2] is T2, C-type lectin domain family 7 member A (Mus musculus) (UniProt Q6QLQ4).
T2 sequence (whole entry): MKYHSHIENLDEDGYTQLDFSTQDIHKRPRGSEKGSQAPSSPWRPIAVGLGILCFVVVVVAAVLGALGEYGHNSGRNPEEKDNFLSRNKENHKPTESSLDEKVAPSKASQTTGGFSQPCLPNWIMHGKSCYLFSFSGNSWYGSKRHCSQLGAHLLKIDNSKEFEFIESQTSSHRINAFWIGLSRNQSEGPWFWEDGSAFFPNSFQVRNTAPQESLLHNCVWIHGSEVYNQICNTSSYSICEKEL
Nature of the test: Inhibition of mouse N-terminal hexahistidine-tagged C-type lectin domain of Dectin-1 expressed in Escherichia coli BL21 (DE3) binding to solid-supported schizophyllan pretreated for 30 mins prior SPG addition measured after 1 hr by competitive ELISA relative to SPG.

The target of test [3] is Toll-like receptor 4 (Homo sapiens) (UniProt O00206). Nature of the test: Agonist activity at TLR4 expressed in human 293T cells assessed as LPS-mediated NF-kappaB activation after 6 hrs by dual luciferase reporter gene assay. The test is classed as functional, cell-based. The method in brief:
as §1

Test [4] deals with T2, C-type lectin domain family 7 member A (Mus musculus). In words: Binding affinity to mouse N-terminal hexahistidine-tagged C-type lectin domain of Dectin-1 expressed in Escherichia coli BL21 (DE3) by measuring saturation transfer difference amplification factor. The essentials: (§2)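 Protein was mouse Dectin-1 CTLD (Gly113–Leu244) with an N-terminal His6 tag and thrombin site, expressed in E. coli BL21(DE3)codonplus in LB. Expression was induced 6 h at 37 °C. Inclusion bodies were solubilized in 8 M urea, 50 mM Tris-HCl pH 8.0, 50 mM NaCl. Protein was refolded 16 h at 4 °C by dilution into 200 mM Tris-HCl pH 8.0, 0.4 M L-arginine, 5.0 mM GSH, 0.5 mM GSSG, then purified. Ligand was titrated at 0–25 molar equivalents with ¹H NMR monitoring.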

Test [5] shares this target. Nature of the test: Binding affinity to mouse N-terminal hexahistidine-tagged C-type lectin domain of Dectin-1 expressed in Escherichia coli BL21 (DE3) by STD-NMR analysis. The essentials:
as §2

Activity calls are given as the source filed them. The calls are words filed in the database; no cut-off is given here.

Chain of Toll-like receptor 4 (Homo sapiens) (O00206 whole entry): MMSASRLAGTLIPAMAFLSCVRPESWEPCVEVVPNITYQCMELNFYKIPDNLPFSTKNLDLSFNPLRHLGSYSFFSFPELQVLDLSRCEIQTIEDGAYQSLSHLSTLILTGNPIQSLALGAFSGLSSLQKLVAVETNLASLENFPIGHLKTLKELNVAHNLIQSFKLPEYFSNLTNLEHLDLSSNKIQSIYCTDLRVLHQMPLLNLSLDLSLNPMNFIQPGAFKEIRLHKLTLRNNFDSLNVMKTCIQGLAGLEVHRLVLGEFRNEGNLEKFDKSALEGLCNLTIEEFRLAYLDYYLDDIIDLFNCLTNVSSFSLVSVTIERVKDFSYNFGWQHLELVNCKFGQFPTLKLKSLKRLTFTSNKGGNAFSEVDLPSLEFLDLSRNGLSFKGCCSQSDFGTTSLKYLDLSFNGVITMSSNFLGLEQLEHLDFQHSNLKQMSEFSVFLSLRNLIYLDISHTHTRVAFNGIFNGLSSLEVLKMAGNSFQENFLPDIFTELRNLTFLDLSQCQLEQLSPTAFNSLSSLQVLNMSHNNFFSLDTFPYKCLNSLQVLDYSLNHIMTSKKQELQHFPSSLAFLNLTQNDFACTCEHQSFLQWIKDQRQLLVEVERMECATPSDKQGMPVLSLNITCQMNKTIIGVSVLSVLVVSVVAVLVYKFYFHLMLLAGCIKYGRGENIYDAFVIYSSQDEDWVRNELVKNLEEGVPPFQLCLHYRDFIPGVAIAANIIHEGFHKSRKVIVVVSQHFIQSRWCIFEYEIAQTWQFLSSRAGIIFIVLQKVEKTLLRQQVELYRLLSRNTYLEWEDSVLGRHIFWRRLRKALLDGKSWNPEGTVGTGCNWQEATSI

As for `NCCCCCCO[C@@H]1O[C@H](CO)[C@@H](O)[C@H](O[C@@H]2O[C@H](CO)[C@@H](O)[C@H](O[C@@H]3O[C@H](CO)[C@@H](O)[C@H](O[C@@H]4O[C@H](CO)[C@@H](O)[C@H](O[C@@H]5O[C@H](CO)[C@@H](O)[C@H](O[C@@H]6O[C@H](CO[C@@H]7O[C@H](CO)[C@@H](O)[C@H](O)[C@H]7O)[C@@H](O)[C@H](O[C@@H]7O[C@H](CO)[C@@H](O)[C@H](O[C@@H]8O[C@H](CO)[C@@H](O)[C@H](O)[C@H]8O)[C@H]7O)[C@H]6O)[C@H]5O)[C@H]4O)[C@H]3O)[C@H]2O)[C@H]1O`, the result in test [1] and in test [2] was inactive.
For the compound `NCCCCCCO[C@@H]1O[C@H](CO)[C@@H](O)[C@H](O[C@@H]2O[C@H](CO)[C@@H](O)[C@H](O[C@@H]3O[C@H](CO)[C@@H](O)[C@H](O[C@@H]4O[C@H](CO)[C@@H](O)[C@H](O[C@@H]5O[C@H](CO)[C@@H](O)[C@H](O[C@@H]6O[C@H](CO)[C@@H](O)[C@H](O[C@@H]7O[C@H](CO)[C@@H](O)[C@H](O[C@@H]8O[C@H](CO)[C@@H](O)[C@H](O[C@@H]9O[C@H](CO)[C@@H](O)[C@H](O[C@@H]%10O[C@H](CO)[C@@H](O)[C@H](O[C@@H]%11O[C@H](CO)[C@@H](O)[C@H](O[C@@H]%12O[C@H](CO)[C@@H](O)[C@H](O[C@@H]%13O[C@H](CO)[C@@H](O)[C@H](O[C@@H]%14O[C@H](CO)[C@@H](O)[C@H](O[C@@H]%15O[C@H](CO)[C@@H](O)[C@H](O[C@@H]%16O[C@H](CO)[C@@H](O)[C@H](O)[C@H]%16O)[C@H]%15O)[C@H]%14O)[C@H]%13O)[C@H]%12O)[C@H]%11O)[C@H]%10O)[C@H]9O)[C@H]8O)[C@H]7O)[C@H]6O)[C@H]5O)[C@H]4O)[C@H]3O)[C@H]2O)[C@H]1O`, the outcome in test [3] was inactive. Also, the result in test [4], in test [1] and in test [5] was Active. Further, the fold change (FC) in test [2] is 10.
For `NCCCCCCO[C@@H]1O[C@H](CO)[C@@H](O)[C@H](O[C@@H]2O[C@H](CO)[C@@H](O)[C@H](O[C@@H]3O[C@H](CO)[C@@H](O)[C@H](O[C@@H]4O[C@H](CO)[C@@H](O)[C@H](O[C@@H]5O[C@H](CO)[C@@H](O)[C@H](O[C@@H]6O[C@H](CO)[C@@H](O)[C@H](O[C@@H]7O[C@H](CO)[C@@H](O)[C@H](O[C@@H]8O[C@H](CO)[C@@H](O)[C@H](O[C@@H]9O[C@H](CO)[C@@H](O)[C@H](O[C@@H]%10O[C@H](CO)[C@@H](O)[C@H](O[C@@H]%11O[C@H](CO)[C@@H](O)[C@H](O[C@@H]%12O[C@H](CO)[C@@H](O)[C@H](O[C@@H]%13O[C@H](CO)[C@@H](O)[C@H](O[C@@H]%14O[C@H](CO[C@@H]%15O[C@H](CO)[C@@H](O)[C@H](O)[C@H]%15O)[C@@H](O)[C@H](O[C@@H]%15O[C@H](CO)[C@@H](O)[C@H](O[C@@H]%16O[C@H](CO)[C@@H](O)[C@H](O)[C@H]%16O)[C@H]%15O)[C@H]%14O)[C@H]%13O)[C@H]%12O)[C@H]%11O)[C@H]%10O)[C@H]9O)[C@H]8O)[C@H]7O)[C@H]6O)[C@H]5O)[C@H]4O)[C@H]3O)[C@H]2O)[C@H]1O`, the result in test [1] was Active. The fold change (FC) in test [2] amounted to 10.
`NCCCCCCO[C@@H]1O[C@H](CO)[C@@H](O)[C@H](O[C@@H]2O[C@H](CO)[C@@H](O)[C@H](O[C@@H]3O[C@H](CO)[C@@H](O)[C@H](O[C@@H]4O[C@H](CO)[C@@H](O)[C@H](O[C@@H]5O[C@H](CO)[C@@H](O)[C@H](O[C@@H]6O[C@H](CO)[C@@H](O)[C@H](O[C@@H]7O[C@H](CO)[C@@H](O)[C@H](O[C@@H]8O[C@H](CO)[C@@H](O)[C@H](O[C@@H]9O[C@H](CO)[C@@H](O)[C@H](O[C@@H]%10O[C@H](CO)[C@@H](O)[C@H](O[C@@H]%11O[C@H](CO)[C@@H](O)[C@H](O[C@@H]%12O[C@H](CO)[C@@H](O)[C@H](O)[C@H]%12O)[C@H]%11O)[C@H]%10O)[C@H]9O)[C@H]8O)[C@H]7O)[C@H]6O)[C@H]5O)[C@H]4O)[C@H]3O)[C@H]2O)[C@H]1O`: the result in test [3], in test [1] and in test [2] was inactive.
Turning to `NCCCCCCO[C@@H]1O[C@H](CO)[C@@H](O)[C@H](O[C@@H]2O[C@H](CO)[C@@H](O)[C@H](O[C@@H]3O[C@H](CO)[C@@H](O)[C@H](O[C@@H]4O[C@H](CO)[C@@H](O)[C@H](O[C@@H]5O[C@H](CO)[C@@H](O)[C@H](O[C@@H]6O[C@H](CO)[C@@H](O)[C@H](O[C@@H]7O[C@H](CO)[C@@H](O)[C@H](O[C@@H]8O[C@H](CO)[C@@H](O)[C@H](O[C@@H]9O[C@H](CO)[C@@H](O)[C@H](O[C@@H]%10O[C@H](CO[C@@H]%11O[C@H](CO)[C@@H](O)[C@H](O)[C@H]%11O)[C@@H](O)[C@H](O[C@@H]%11O[C@H](CO)[C@@H](O)[C@H](O[C@@H]%12O[C@H](CO)[C@@H](O)[C@H](O)[C@H]%12O)[C@H]%11O)[C@H]%10O)[C@H]9O)[C@H]8O)[C@H]7O)[C@H]6O)[C@H]5O)[C@H]4O)[C@H]3O)[C@H]2O)[C@H]1O`, the outcome in test [1] and in test [2] was inactive.
Take `NCCCCCCO[C@@H]1O[C@H](CO)[C@@H](O)[C@H](O[C@@H]2O[C@H](CO)[C@@H](O)[C@H](O[C@@H]3O[C@H](CO)[C@@H](O)[C@H](O[C@@H]4O[C@H](CO)[C@@H](O)[C@H](O[C@@H]5O[C@H](CO)[C@@H](O)[C@H](O[C@@H]6O[C@H](CO)[C@@H](O)[C@H](O[C@@H]7O[C@H](CO)[C@@H](O)[C@H](O[C@@H]8O[C@H](CO)[C@@H](O)[C@H](O)[C@H]8O)[C@H]7O)[C@H]6O)[C@H]5O)[C@H]4O)[C@H]3O)[C@H]2O)[C@H]1O`: the result in test [3], in test [1] and in test [2] was inactive.

For the origin of these results see ChEMBL document CHEMBL2034828, “Synthesis of β(1,3) oligoglucans exhibiting a Dectin-1 binding affinity and their biological evaluation” (Bioorg Med Chem, 2012).
